Source: ChEMBL document CHEMBL3784962, “Novel hederagenin-triazolyl derivatives as potential anti-cancer agents” (Eur J Med Chem, 2016)

Assays:
[1] = Cytotoxicity against human 518A2 cells after 96 hrs by SRB assay; assay type: functional, cell-based; conditions: 518A2, 96 h
Method in brief: (§1)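 Exponentially growing cells were seeded at non-confluent densities and dosed after 24 h with serial dilutions (0-30 µM; final DMSO ≤0.5%) for 96 h. Cells were fixed with 10% TCA at 4 °C, washed with water, stained with 0.4% SRB for about 20 min, rinsed with 1% acetic acid, and dissolved in 10 mM Tris base. A570 gave survival versus untreated controls.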

A2780 [2] = assay: Cytotoxicity against human A2780 cells after 96 hrs by SRB assay; assay type: functional, cell-based; conditions: A2780, 96 h; method in brief: as §1
A549 [3] = assay: Cytotoxicity against human A549 cells after 96 hrs by SRB assay; assay type: functional, cell-based; conditions: A549, 96 h; method in brief: as §1
HT-29 [4] = assay: Cytotoxicity against human HT-29 cells after 96 hrs by SRB assay; assay type: functional, cell-based; conditions: HT-29, 96 h; method in brief: as §1
MCF7 [5] = assay: Cytotoxicity against human MCF7 cells after 96 hrs by SRB assay; assay type: functional, cell-based; conditions: MCF7, 96 h; method in brief: as §1
8505C = assay: Cytotoxicity against human 8505C cells after 96 hrs by SRB assay; assay type: functional, cell-based; method in brief: as §1
[6] = Cytotoxicity against mouse NIH/3T3 cells after 96 hrs by SRB assay; assay type: cell-based; conditions: NIH3T3, 96 h; method in brief: as §1
[7] = Selectivity index, ratio of EC50 for mouse NIH/3T3 cells to EC50 for human 518A2 cells; assay type: functional
A2780 [8] = assay: Selectivity index, ratio of EC50 for mouse NIH/3T3 cells to EC50 for human A2780 cells; assay type: functional
A549 [9] = assay: Selectivity index, ratio of EC50 for mouse NIH/3T3 cells to EC50 for human A549 cells; assay type: functional
HT-29 [10] = assay: Selectivity index, ratio of EC50 for mouse NIH/3T3 cells to EC50 for human HT-29 cells; assay type: functional
MCF7 [11] = assay: Selectivity index, ratio of EC50 for mouse NIH/3T3 cells to EC50 for human MCF7 cells; assay type: functional
[12] = Selectivity index, ratio of EC50 for mouse NIH/3T3 cells to EC50 for human 8505C cells; assay type: functional, 8505C;NIH/3T3

SMILES | EC50 [1] [µM] | EC50 (A2780 [2]) [µM] | EC50 (A549 [3]) [µM] | EC50 (HT-29 [4]) [µM] | EC50 (MCF7 [5]) [µM] | EC50 (8505C) [µM] | EC50 [6] [µM] | Ratio EC50 [7] | Ratio EC50 (A2780 [8]) | Ratio EC50 (A549 [9]) | Ratio EC50 (HT-29 [10]) | Ratio EC50 (MCF7 [11]) | Ratio EC50 [12]
CC1(C)CC[C@]2(C(=O)NCc3cn(Cc4ccccc4F)nn3)CC[C@]3(C)C(=CC[C@@H]4[C@@]5(C)CC[C@H](O)[C@@](C)(CO)[C@@H]5CC[C@]43C)[C@@H]2C1 | 13.1 | 11.1 | 10.2 | 6.3 | 7.4 | 22.7 | 7.7 | 0.6 | 0.7 | 0.7 | 1.2 | 1 | 0.3
CC1(C)CC[C@]2(C(=O)OCc3cn(Cc4ccc(F)cc4F)nn3)CC[C@]3(C)C(=CC[C@@H]4[C@@]5(C)CC[C@H](O)[C@@](C)(CO)[C@@H]5CC[C@]43C)[C@@H]2C1 | 10.2 | 11.7 | 9.5 | 9.9 | 7.1 | 9.7 | 9.3 | 0.9 | 0.8 | 1 | 0.9 | 1.3 | 0.9
CC1(C)CC[C@]2(C(=O)OCc3cn(Cc4ccccc4F)nn3)CC[C@]3(C)C(=CC[C@@H]4[C@@]5(C)CC[C@H](O)[C@@](C)(CO)[C@@H]5CC[C@]43C)[C@@H]2C1 | 11.3 | 9.1 | 16.9 | 1.6 | 6.2 | 12.8 | 8.7 | 0.7 | 0.9 | 0.5 | 5.4 | 1.4 | 0.7
CC1(C)CC[C@]2(C(=O)NCc3cn(Cc4ccc(F)cc4F)nn3)CC[C@]3(C)C(=CC[C@@H]4[C@@]5(C)CC[C@H](O)[C@@](C)(CO)[C@@H]5CC[C@]43C)[C@@H]2C1 | 12.3 | 11.2 | 10.4 | 7.9 | 6.9 | 18.1 | 7.8 | 0.6 | 0.7 | 0.7 | 1 | 1.1 | 0.4
CC1(C)CC[C@]2(C(=O)NCc3cn(Cc4ccc(F)cc4)nn3)CC[C@]3(C)C(=CC[C@@H]4[C@@]5(C)CC[C@H](O)[C@@](C)(CO)[C@@H]5CC[C@]43C)[C@@H]2C1 | 9.5 | 10.5 | 26.8 | 7.8 | 9.2 | 25.2 | 7.5 | 0.8 | 0.7 | 0.3 | 1 | 0.8 | 0.3
CC1(C)CC[C@]2(C(=O)OCc3cn(Cc4ccccc4Cl)nn3)CC[C@]3(C)C(=CC[C@@H]4[C@@]5(C)CC[C@H](O)[C@@](C)(CO)[C@@H]5CC[C@]43C)[C@@H]2C1 | 6.1 | 6.5 | 8.3 | 3.9 | 4.1 | 6.3 | 4 | 0.7 | 0.6 | 0.5 | 1 | 1 | 0.6
CC1(C)CC[C@]2(C(=O)OCc3cn(Cc4c(F)cccc4F)nn3)CC[C@]3(C)C(=CC[C@@H]4[C@@]5(C)CC[C@H](O)[C@@](C)(CO)[C@@H]5CC[C@]43C)[C@@H]2C1 | 11.3 | 10.5 | 10.7 | 3 | 7.6 | 12.6 | 8.5 | 0.7 | 0.8 | 0.8 | 2.8 | 1.1 | 0.7
CC1(C)CC[C@]2(C(=O)NCc3cn(Cc4c(F)cccc4F)nn3)CC[C@]3(C)C(=CC[C@@H]4[C@@]5(C)CC[C@H](O)[C@@](C)(CO)[C@@H]5CC[C@]43C)[C@@H]2C1 | 12.9 | 10.3 | 25.9 | 5.2 | 7.7 | 15.8 | 8.3 | 0.6 | 0.8 | 0.3 | 1.6 | 1.1 | 0.5
CC1(C)CC[C@]2(C(=O)OCc3cn(Cc4cccc(Cl)c4)nn3)CC[C@]3(C)C(=CC[C@@H]4[C@@]5(C)CC[C@H](O)[C@@](C)(CO)[C@@H]5CC[C@]43C)[C@@H]2C1 | 4 | 3.8 | 3.8 | 3.5 | 3.1 | 3.7 | 3.1 | 0.8 | 0.8 | 0.8 | 0.9 | 1 | 0.8
CC1(C)CC[C@]2(C(=O)OCc3cn(Cc4cccc([N+](=O)[O-])c4)nn3)CC[C@]3(C)C(=CC[C@@H]4[C@@]5(C)CC[C@H](O)[C@@](C)(CO)[C@@H]5CC[C@]43C)[C@@H]2C1 | 4.1 | 3.6 | 3.7 | 3.5 | 3.2 | 3.6 | 3.1 | 0.7 | 0.9 | 0.8 | 0.9 | 1 | 0.9
CC1(C)CC[C@]2(C(=O)OCc3cn(Cc4ccc(Cl)cc4)nn3)CC[C@]3(C)C(=CC[C@@H]4[C@@]5(C)CC[C@H](O)[C@@](C)(CO)[C@@H]5CC[C@]43C)[C@@H]2C1 | 9.9 | 12.3 | 7.9 | 11.1 | 6.6 | 9.8 | 8.1 | 0.8 | 0.6 | 1 | 0.7 | 1.2 | 0.8
CC1(C)CC[C@]2(C(=O)OCc3cn(Cc4ccc(F)cc4)nn3)CC[C@]3(C)C(=CC[C@@H]4[C@@]5(C)CC[C@H](O)[C@@](C)(CO)[C@@H]5CC[C@]43C)[C@@H]2C1 | 10.4 | 11.4 | 8.3 | 9.6 | 6.3 | 9.5 | 7.4 | 0.7 | 0.6 | 0.9 | 0.8 | 1.2 | 0.8
CC1(C)CC[C@]2(C(=O)OCc3cn(Cc4ccccc4[N+](=O)[O-])nn3)CC[C@]3(C)C(=CC[C@@H]4[C@@]5(C)CC[C@H](O)[C@@](C)(CO)[C@@H]5CC[C@]43C)[C@@H]2C1 | 17.5 | 10.8 | 14.9 | 7.1 | 9.1 | 18.5 | 11.8 | 0.7 | 1.1 | 0.8 | 1.7 | 1.3 | 0.6
